Molecules are shown by their SMILES. Activity calls are given as the source filed them.

Series [1] concerns the target Glucagon receptor (Rattus norvegicus) (UniProt P30082). The experiment in a line: Displacement of [125I]glucagon from glucagon receptor in rat hepatocyte membranes at 10 uM after 30 mins by gamma-counting. It counts as cell membranes. In outline: (§1)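 Rat liver was homogenized in 20 volumes of 50 mM Tris–HCl (pH 7.2) and the membrane pellet collected by two 30,000g spins of 15 min each. Membranes were resuspended in Tris–HCl pH 7.2 with 1 mg/mL BSA and 0.1 mg/mL bacitracin. Incubation was with [125I]glucagon (final 50 pM) at 25 °C for 30 min, then filtration onto PEI-treated GF/C filters and gamma counting. Inhibition is relative to binding without compound, after subtracting nonspecific binding with excess glucagon. Run in duplicate.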
On the technique in general: In a radioligand displacement assay an active substance lowers the binding of a labelled ligand.

Series [2] concerns the target T1, Glucagon receptor (Rattus norvegicus, UniProt P30082). As to the kind of experiment: Inhibition of glucagon-induced glucagon receptor-mediated cAMP production in rat hepatocytes after 15 mins by cAMP dynamic2 assay. It counts as functional, cell-based, Hepatocyte. The gist of the method:
(§2)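 Hepatocytes were suspended in HCM medium, seeded on collagen-coated wells and incubated for 5 h. Compound in DMEM with 20 mM HEPES, 0.1% BSA and 0.5 mM IBMX was preincubated for 15 min at room temperature. Glucagon was then added for 5 min at room temperature. Cells were lysed with 0.5 M HCl for 10 min and neutralized with Tris–HCl pH 8.0. Supernatant cAMP was quantified with the cAMP dynamic2 kit.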

The nature of series [3]: Inhibition of glucagon-induced glucagon receptor-mediated cAMP production in dog hepatocytes after 15 mins by cAMP dynamic2 assay. It counts as cell-based. As to conditions: Canis lupus familiaris, Hepatocyte, 0.25 h. In outline:
as §2
In general terms: cAMP levels reflect the balance of adenylyl cyclase and phosphodiesterase activity.

Series [4] deals with Glucagon receptor (Homo sapiens, UniProt P47871). As to the kind of experiment: Inhibition of glucagon-induced glucagon receptor-mediated cAMP production in human hepatocytes after 15 mins by cAMP dynamic2 assay. It counts as functional, cell-based, Hepatocyte. The gist of the method:
as §2

Series [5] deals with Glucagon-like peptide 1 receptor (Homo sapiens, UniProt P43220). As to the kind of experiment: Inhibition of GLP-1R (unknown origin).
Series [6] has as its target Voltage-gated inwardly rectifying potassium channel KCNH2 (Homo sapiens, UniProt Q12809). The experiment in a line: Inhibition of human ERG.
The nature of series [7]: Inhibition of sodium channel site 2 (unknown origin). Also noted: species or system Homo sapiens.
Series [8] deals with Rattus norvegicus. The experiment in a line: Half life in rat at 1 mg/kg, iv. It counts as ADME, organism-based. Also noted: dose 1 mg/kg, route intravenous. Conditions: in vivo.
For series [9], the system named is Rattus norvegicus. The experiment in a line: Volume of distribution at steady state in rat at 1 mg/kg, iv. It counts as ADME, organism-based. Also noted: dose 1 mg/kg, route intravenous. As to conditions: in vivo.
The nature of series [10]: Cmax in rat at 1 mg/kg, po. It counts as ADME, organism-based. Also noted: dose 1 mg/kg, route oral. Conditions: in vivo.
Series [11] in a line: Half life in rat at 1 mg/kg, po. It counts as ADME, organism-based. Also noted: dose 1 mg/kg, route oral. Conditions: in vivo.
Series [12] can be described thus: Oral bioavailability in rat at 1 mg/kg. It counts as ADME, organism-based. Conditions: in vivo.
For series [13], the system named is Rattus norvegicus. The experiment in a line: Inhibition of glucagon-induced glucose elevation in rat at 30 mg/kg, po administered 30 mins prior challenge measured up to 6 hrs. It counts as functional, organism-based. Also noted: dose 30 mg/kg. The gist of the method: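 Normal rats were dosed orally 30 min before an intravenous glucagon challenge, with blood sampled afterwards for glucose. Values are mean ± SEM, n = 6 per group; Dunnett multiple comparison test.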

Series [14] concerns Rattus norvegicus. As to the kind of experiment: Inhibition of glucagon-induced glucose elevation in normal rat at 30 mg/kg, po administered 30 mins prior challenge measured up to 6 hrs.
For series [15], the target named is T1, Glucagon receptor. The experiment in a line: Displacement of [125I]glucagon from glucagon receptor in rat hepatocyte membranes after 30 mins by gamma-counting. It counts as cell membranes. The gist of the method:
as §1

T1 sequence (P30082 whole entry): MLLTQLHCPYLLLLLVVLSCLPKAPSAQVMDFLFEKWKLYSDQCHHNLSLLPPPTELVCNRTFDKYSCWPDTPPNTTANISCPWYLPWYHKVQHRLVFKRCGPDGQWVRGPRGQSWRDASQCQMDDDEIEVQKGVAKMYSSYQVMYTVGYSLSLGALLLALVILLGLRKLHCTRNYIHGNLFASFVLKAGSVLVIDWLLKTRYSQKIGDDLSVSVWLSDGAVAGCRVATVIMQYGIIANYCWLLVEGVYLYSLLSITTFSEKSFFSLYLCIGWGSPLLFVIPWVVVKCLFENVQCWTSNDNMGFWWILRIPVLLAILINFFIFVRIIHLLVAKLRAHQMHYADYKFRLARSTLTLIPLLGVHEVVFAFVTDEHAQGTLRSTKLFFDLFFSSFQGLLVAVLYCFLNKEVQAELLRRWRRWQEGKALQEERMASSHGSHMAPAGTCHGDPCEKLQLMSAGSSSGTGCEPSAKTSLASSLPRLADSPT
Chain of Glucagon receptor (Rattus norvegicus) (P30082 whole entry): as above
Chain of Voltage-gated inwardly rectifying potassium channel KCNH2 (Q12809 whole entry): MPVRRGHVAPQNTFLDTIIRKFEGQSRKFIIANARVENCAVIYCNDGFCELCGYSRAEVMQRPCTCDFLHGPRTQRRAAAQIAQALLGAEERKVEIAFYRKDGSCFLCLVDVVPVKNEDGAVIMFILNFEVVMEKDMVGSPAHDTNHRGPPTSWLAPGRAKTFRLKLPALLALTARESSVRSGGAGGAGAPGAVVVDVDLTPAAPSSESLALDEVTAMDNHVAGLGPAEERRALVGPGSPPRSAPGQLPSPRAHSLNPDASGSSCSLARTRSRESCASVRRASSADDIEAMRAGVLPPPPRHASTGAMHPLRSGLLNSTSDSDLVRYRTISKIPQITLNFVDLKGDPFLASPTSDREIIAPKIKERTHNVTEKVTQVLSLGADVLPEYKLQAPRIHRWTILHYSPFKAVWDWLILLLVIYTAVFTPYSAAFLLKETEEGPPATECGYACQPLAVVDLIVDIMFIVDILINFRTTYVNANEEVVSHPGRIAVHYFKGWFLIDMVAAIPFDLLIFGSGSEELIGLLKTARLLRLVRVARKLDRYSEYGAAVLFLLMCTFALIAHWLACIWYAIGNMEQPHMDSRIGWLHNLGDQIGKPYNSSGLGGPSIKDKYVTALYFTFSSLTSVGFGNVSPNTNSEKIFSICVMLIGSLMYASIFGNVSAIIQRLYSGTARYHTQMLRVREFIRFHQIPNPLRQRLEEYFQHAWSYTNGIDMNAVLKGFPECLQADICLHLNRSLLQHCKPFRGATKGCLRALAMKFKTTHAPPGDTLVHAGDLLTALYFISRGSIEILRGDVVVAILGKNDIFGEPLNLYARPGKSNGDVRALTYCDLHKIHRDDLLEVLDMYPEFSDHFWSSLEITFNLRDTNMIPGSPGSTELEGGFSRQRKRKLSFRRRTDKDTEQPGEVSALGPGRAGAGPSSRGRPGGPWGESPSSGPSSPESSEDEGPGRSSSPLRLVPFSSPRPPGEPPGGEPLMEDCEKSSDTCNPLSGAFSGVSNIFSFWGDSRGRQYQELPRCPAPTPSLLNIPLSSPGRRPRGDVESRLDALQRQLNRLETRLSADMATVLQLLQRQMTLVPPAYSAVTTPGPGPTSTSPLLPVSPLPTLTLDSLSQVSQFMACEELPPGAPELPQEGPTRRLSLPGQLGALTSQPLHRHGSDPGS
Chain of Glucagon-like peptide 1 receptor (P43220 whole entry): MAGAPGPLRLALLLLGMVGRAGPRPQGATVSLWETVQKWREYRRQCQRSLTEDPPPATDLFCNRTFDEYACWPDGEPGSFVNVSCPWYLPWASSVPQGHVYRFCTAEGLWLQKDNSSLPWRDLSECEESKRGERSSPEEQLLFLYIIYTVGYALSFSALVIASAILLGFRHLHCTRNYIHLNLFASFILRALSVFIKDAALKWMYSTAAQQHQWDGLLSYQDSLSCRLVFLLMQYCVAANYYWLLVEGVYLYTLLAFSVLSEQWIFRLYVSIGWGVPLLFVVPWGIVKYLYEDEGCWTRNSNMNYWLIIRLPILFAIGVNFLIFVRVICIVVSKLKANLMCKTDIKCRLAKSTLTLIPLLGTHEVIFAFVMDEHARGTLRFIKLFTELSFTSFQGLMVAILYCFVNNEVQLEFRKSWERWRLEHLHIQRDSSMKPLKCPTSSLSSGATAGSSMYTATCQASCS
Chain of Glucagon receptor (Homo sapiens, UniProt P47871) (P47871 whole entry): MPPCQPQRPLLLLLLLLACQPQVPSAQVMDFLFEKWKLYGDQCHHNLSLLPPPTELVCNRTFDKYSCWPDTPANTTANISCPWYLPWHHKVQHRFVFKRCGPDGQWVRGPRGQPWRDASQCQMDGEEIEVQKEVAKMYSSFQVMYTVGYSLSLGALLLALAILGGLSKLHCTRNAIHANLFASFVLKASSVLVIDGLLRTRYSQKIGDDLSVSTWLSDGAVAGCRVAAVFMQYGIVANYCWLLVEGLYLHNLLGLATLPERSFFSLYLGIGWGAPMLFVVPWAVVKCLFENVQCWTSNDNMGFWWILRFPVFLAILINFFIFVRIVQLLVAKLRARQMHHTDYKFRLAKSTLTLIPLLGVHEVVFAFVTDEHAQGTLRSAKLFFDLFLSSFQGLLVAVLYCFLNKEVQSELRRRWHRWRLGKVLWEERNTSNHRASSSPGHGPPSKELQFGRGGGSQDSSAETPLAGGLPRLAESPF

The inhibition is the percentage by which the read-out fell short of the control. With `COc1ccc(C(=O)NNC(=O)c2occ(-c3ccccc3)c2-c2ccccc2)cc1`, the inhibition result in [1] is “inactive”.
One may read the IC50 as the concentration needed to halve the response being measured. Low values mean inhibition by little substance, high ones a need for much substance. What is called Vdss is a proportionality between amount in the body and measured concentration, not a real space. High values mean extensive tissue distribution, low ones confinement near the circulation. In general, Cmax refers to the peak of the concentration-time curve. For orientation: half-life means the time needed for the level to fall by half in the phase considered. A higher half-life goes with slow loss. In general, bioavailability refers to the share of a dose that reaches the circulation, judged against a reference dose that is usually intravenous. Read a high bioavailability as much systemic uptake. Regarding `CCCCCc1ccc(-c2ccoc2C(=O)NNC(=O)c2ccc(O)c([N+](=O)[O-])c2)cc1`, the IC50 in series [2] was 5.3 nM; in [3], 183 nM; in [4], 292 nM; in series [5], greater than 1000 nM; in [6], greater than 1000 nM; in [7], greater than 1000 nM. The molecule also displayed a t1/2 in series [8] of 5.9 h. The molecule further had a Vdss in [9] of 0.59 L/kg. This molecule also displayed a Cmax in [10] of 411 ng/mL. The molecule also showed a half-life in series [11] of 6.1 h. The molecule further came in with a bioavailability in series [12] of 37%. For the same molecule, the inhibition result in series [13] and in series [14] was “Active” throughout.
In [1], `O=C(NNC(=O)c1occ(-c2ccccc2)c1-c1ccccc1)c1ccc(O)c(O)c1` showed an inhibition of 57%.
As for `O=C(NNC(=O)c1occ(-c2ccccc2)c1-c1ccccc1)c1ccccc1`, in series [1], the inhibition is 42%.
For the molecule `O=C(NNC(=O)c1occ(-c2ccccc2)c1-c1ccccc1)c1ccc(O)c([N+](=O)[O-])c1`, the 50% inhibitory concentration (IC50) in [15] is 87 nM.
In series [1], `O=C(NNC(=O)c1cc(-c2ccccc2)co1)c1ccoc1` came in with an inhibition of 6%.
Consider `O=C(NNC(=O)c1occ(-c2ccccc2)c1-c1ccccc1)c1ccc(O)cc1`, for which the inhibition in series [1] is 65%. Further, the IC50 in series [15] worked out at 9500 nM.
`O=C(NNC(=O)c1occ(-c2ccccc2)c1-c1ccccc1)c1ccc(O)c(F)c1` had a half-maximal inhibitory concentration (IC50) in series [15] of 1400 nM.
The molecule `O=C(NNC(=O)c1occ(-c2ccccc2)c1-c1ccccc1)c1ccco1` had an inhibition in series [1] of 50%.
`O=C(NNC(=O)c1occ(-c2ccccc2)c1-c1ccccc1)c1ccoc1` gave an inhibition in series [1] of 73%.
In series [15], `O=C(NNC(=O)c1occ(-c2ccccc2)c1-c1ccccc1)c1ccc(O)c(-c2ccccc2)c1` had a half-inhibitory concentration (IC50) greater than 10000 nM.
In the case of `O=C(NNC(=O)c1occ(-c2ccccc2)c1-c1ccccc1)c1ccc(O)c(Cl)c1`, the IC50 in [15] turned out to be 430 nM.
In the case of `O=C(NNC(=O)c1occ(-c2ccccc2)c1-c1ccccc1)c1ccc(O)nc1`, the half-inhibitory concentration (IC50) in series [15] is 970 nM.
The same measure, in the same setting: the figure for `COc1cc(C(=O)NNC(=O)c2occ(-c3ccccc3)c2-c2ccccc2)ccc1O` is 9500 nM.
Regarding `O=C(NNC(=O)c1occ(-c2ccccc2)c1-c1ccccc1)c1ccc(O)c(Br)c1`, the 50% inhibitory concentration (IC50) in [15] worked out at 270 nM.
For the molecule `O=C(O)c1ccc(C(=O)NNC(=O)c2occ(-c3ccccc3)c2-c2ccccc2)cc1`, the inhibition in series [1] stood at 61%.
The molecule `O=C(NNC(=O)c1occ(-c2ccccc2)c1-c1ccccc1)c1cccc(O)c1` registered an inhibition in series [1] of 21%.

These data come from ChEMBL document CHEMBL3352234, “Discovery of furan-2-carbohydrazides as orally active glucagon receptor antagonists” (Bioorg Med Chem Lett, 2014).
